Screening data: PubChem BioAssay, Sanford-Burnham Center for Chemical Genomics
The list is a sample of the results.
Apaf-1 act = human Apaf-1 activation. O14727. Apaf-1 apoptosome caspase-3 activation, DEVD-Rh110 fluorescence; active compounds read low. activity change, negative = activation, % at 20 µM. hit rate 0.31% among 330,000. AID 489031;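 active = activity change at or below -40% at 20 µM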
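Assay system – biochemical Apaf-1 apoptosome reconstitution · Medium – 20 mM HEPES buffer, pH 7.5, containing CHAPS and BSA · Incubation – 30 min preincubation, 50 min reaction, room temperature · Measured by – Caspase-3-released Rh110 fluorescence, 540 nm emission, 480 nm excitation · Read-out – Caspase-3 cleavage activity downstream of Apaf-1 activation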
Rh110 interf act = interferes with Rh110 fluorescence, flagging false Apaf-1 activators; shares compounds with Apaf-1 act; Rh110 fluorescence interference, quenched caspase reaction, Ex480/Em540; fluorescence interference (activity change), % at 20 µM, hits read low; 980 tested, under 10 active;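 active = mean activity change at or below -40% when tested at 20 µM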
Apaf-1 act conf = confirmation of human Apaf-1 activators; shares compounds with Apaf-1 act; reconstituted apoptosome caspase-3 activity, DEVD-Rh110 fluorescence; active compounds read low; activity change, negative = activation, % at 20 µM; hit rate 5% among 980; AID 504617;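 active = mean activity change at or below -40%, meaning activation of 40% or more, at 20 µM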
Large screens that a line does not name were inactive (follow-up assays come after a bar, where shown).

Cc1cc(/C=C2/C(=O)NC(=O)N(Cc3ccco3)C2=O)c(C)n1-c1ccccc1	Apaf-1 act -53 | Rh110 interf act inactive | Apaf-1 act conf inactive
COC(=O)C(O)(c1c(C)[nH]n(-c2ccccc2)c1=O)C(F)(F)F (stereo not drawn)	none
Nc1c(C(=O)NCc2ccco2)c2nc3ccccc3nc2n1Cc1ccc(F)cc1	none
COCCOC(=O)c1c(N)n(Cc2ccccc2)c2nc3ccccc3nc12	none
Nc1c(C(=O)NCCCc2ccccc2)c2nc3ccccc3nc2n1Cc1cccs1	none
CC(C)OCCCNC(=O)c1c(N)n(CC2CCCO2)c2nc3ccccc3nc12 (stereo not drawn)	none
CCCCNC(=O)c1c(N)n(Cc2ccc3c(c2)OCO3)c2nc3ccccc3nc12	none
COc1ccc(C(=O)Cn2c(NCCCl)nc3ccccc32)cc1	Apaf-1 act -331 | Rh110 interf act inactive | Apaf-1 act conf inactive
NC(N)=N/N=C/c1cn(-c2ccccc2)nc1-c1cccs1	none
COC(=O)c1nc(-c2ccc3c(n2)C(=O)C(N)=C(OC)C3=O)c(N)c(-c2ccc(OC)c(OC)c2O)c1C	none
Clc1ccc(C[n+]2c(-c3ccccc3)cc(-c3ccccc3)cc2-c2ccccc2)cc1	none
O=C1NC(=O)N(c2ccc(Cl)cc2)C(=O)/C1=C/c1coc2ccc(O)cc2c1=O	Apaf-1 act -41 | Rh110 interf act inactive | Apaf-1 act conf inactive
CCCCOCCCn1c(N)c(C(=O)OCCOC)c2nc3ccccc3nc21	none
c1ccc2c(c1)CSc1ccccc1C2C1=NCCN1 (stereo not drawn)	Apaf-1 act -228 | Rh110 interf act inactive | Apaf-1 act conf inactive
CCC(C)N1C(=O)NC(=O)C2(Cc3c(ccc4ccccc34)N(C)C2)C1=O (stereo not drawn)	none
O=C1NC(=O)C(=Cc2ccc(Oc3ccc([N+](=O)[O-])cc3)cc2)C(=O)N1	none
O=C(c1ccc2nc(-c3ccco3)c(-c3ccco3)nc2c1)N1CCC2(CC1)OCCO2	none
CCCCn1c(NC(=O)c2ccco2)c(C(=O)OCC)c2nc3ccccc3nc21	none
CCCNC(=O)c1c(N)n(CC2CCCO2)c2nc3ccccc3nc12 (stereo not drawn)	none
CC(C)CCn1c(N)c(C(=O)OCC2CCCO2)c2nc3ccccc3nc21 (stereo not drawn)	none
COc1cc2c(cc1OC)-c1c(OC)c(OC)cc3c1C(C2)N(C)CC3 (stereo not drawn)	none
COc1ccc(Cn2c(N)c(C(=O)NCc3ccco3)c3nc4ccccc4nc32)cc1	none
CCOC(=O)c1cc(CC)sc1/N=C/c1c(O)[nH]c(=S)[nH]c1=O	Apaf-1 act -200 | Rh110 interf act -133 | Apaf-1 act conf inactive
CCN1/C(=C\C=C\C2=[N+](CC)c3ccccc3C2(C)C)C(C)(C)c2ccccc21	none
COCCCn1c(N)c(C(=O)NCCC(C)C)c2nc3ccccc3nc21	none
CC(C)C[C@H]1C(=O)N2CCCC2[C@]2(O)O[C@](NC(=O)[C@@H]3C=C4c5cccc6[nH]cc(c56)CC4N(C)C3)(C(C)C)C(=O)N12 (stereo partly drawn)	none
CCCCn1c(NS(=O)(=O)c2ccc(C)cc2)c(C(=O)OCC)c2nc3ccccc3nc21	none
CC(=O)OCC[N+](C)(C)C	none
CCCCN1C(=N)C(CC)(CC)C(=O)NC1=O	Apaf-1 act -42 | Rh110 interf act inactive | Apaf-1 act conf inactive
CCCCCCn1c(N)c(C(=O)NCCN2CCOCC2)c2nc3ccccc3nc21	none
CC(C)[C@H]1C(=O)N2CCC[C@H]2[C@]2(O)O[C@](NC(=O)[C@@H]3C=C4c5cccc6[nH]cc(c56)C[C@H]4N(C)C3)(C(C)C)C(=O)N12	none
O=[N+]([O-])c1ccc(NC2CCN(Cc3ccccc3)CC2)c2ccncc12	none
NC(Cc1cc(O)c(O)cc1O)C(=O)O (stereo not drawn)	none
ClC1C(Cl)C(Cl)C(Cl)C(Cl)C1Cl (stereo not drawn)	none
CCCCCn1c(N)c(C(=O)NCc2cccs2)c2nc3ccccc3nc21	none
COC(=O)C(Cc1ccc(N(CCCl)CCCl)cc1)N=Cc1ccccc1O (stereo not drawn)	Apaf-1 act -63
Cn1c(=O)[nH]c2nncnc2c1=O	none
Nc1cc2nc3ccccc3nc2cc1N	none
CCC(COC(=O)c1cc(OC)c(OC)c(OC)c1)(c1ccccc1)N(C)C (stereo not drawn)	none
CCn1nc(/C=C/c2ccccc2)nc2c(=O)n(C)c(=O)nc1-2	none
COc1cc2c(cc1OC)-c1c3c(cc4c1[C@@H](C2)N(C)CC4)OCO3	none
COc1cc2c(cc1O)C[C@H]1NCCc3cc4c(c-2c31)OCO4	none
O=c1[nH]c2ccccc2n1CCCN1CCC(n2c(=O)[nH]c3cc(Cl)ccc32)CC1	Apaf-1 act -41 | Rh110 interf act inactive | Apaf-1 act conf inactive
COc1cc(C(c2c(C)[nH]n(-c3ccccc3)c2=O)c2c(C)[nH]n(-c3ccccc3)c2=O)cc(OC)c1OC	none
COCC(C)OC(=O)c1c(N)n(Cc2ccco2)c2nc3ccccc3nc12 (stereo not drawn)	none
C=CCN1CC[C@]23c4c5ccc(O)c4O[C@H]2C(=O)CC[C@@]3(O)[C@H]1C5	none
O=[N+]([O-])c1ccc(NC2CCCC2)c2ccncc12	none
Nc1c(C(=O)NCc2ccco2)c2nc3ccccc3nc2n1CCN1CCOCC1	none
Cc1ccc(-n2c(C)nc3ccccc3c2=O)c(C)c1	Apaf-1 act -76 | Rh110 interf act inactive | Apaf-1 act conf inactive
O=C1C=Cc2ccccc2C1=O	none
Brc1ccc(Oc2ccc(Br)cc2Br)c(Br)c1	Apaf-1 act -139 | Rh110 interf act inactive | Apaf-1 act conf inactive
O=[N+]([O-])c1ccccc1-c1cc(-c2ccccc2)cc(-c2ccccc2)[n+]1Cc1ccccc1Cl	none
CCCCn1c(N)c(C(=O)NCc2cccs2)c2nc3ccccc3nc21	none
COC(=O)C1=C(c2ccc(OCc3ccccc3)cc2)C[C@@H]2CC[C@H]1N2C(=O)NC1CCN(Cc2ccccc2)CC1	none
COc1ccccc1CCNCc1cc2c(cc1[N+](=O)[O-])OCO2	Apaf-1 act -192 | Rh110 interf act inactive | Apaf-1 act conf inactive
